Here are results for 16 molecules from ChEMBL document CHEMBL4304739, “Discovery of 3-(Indol-5-yl)-indazole Derivatives as Novel Myeloid Differentiation Protein 2/Toll-like Receptor 4 Antagonists for Treatment of Acute Lung Injury” (J Med Chem, 2019).

Calls of active or inactive are those of the source. The rule behind the calls is not given here.

The IC50 is the concentration that inhibits the measured activity by half.

Data set [1] has as its target T1, Toll-like receptor 4/Ly96 (Mus musculus, UniProt Q9JHF9+Q9QUK6).
T1 sequence (Q9QUK6 whole entry): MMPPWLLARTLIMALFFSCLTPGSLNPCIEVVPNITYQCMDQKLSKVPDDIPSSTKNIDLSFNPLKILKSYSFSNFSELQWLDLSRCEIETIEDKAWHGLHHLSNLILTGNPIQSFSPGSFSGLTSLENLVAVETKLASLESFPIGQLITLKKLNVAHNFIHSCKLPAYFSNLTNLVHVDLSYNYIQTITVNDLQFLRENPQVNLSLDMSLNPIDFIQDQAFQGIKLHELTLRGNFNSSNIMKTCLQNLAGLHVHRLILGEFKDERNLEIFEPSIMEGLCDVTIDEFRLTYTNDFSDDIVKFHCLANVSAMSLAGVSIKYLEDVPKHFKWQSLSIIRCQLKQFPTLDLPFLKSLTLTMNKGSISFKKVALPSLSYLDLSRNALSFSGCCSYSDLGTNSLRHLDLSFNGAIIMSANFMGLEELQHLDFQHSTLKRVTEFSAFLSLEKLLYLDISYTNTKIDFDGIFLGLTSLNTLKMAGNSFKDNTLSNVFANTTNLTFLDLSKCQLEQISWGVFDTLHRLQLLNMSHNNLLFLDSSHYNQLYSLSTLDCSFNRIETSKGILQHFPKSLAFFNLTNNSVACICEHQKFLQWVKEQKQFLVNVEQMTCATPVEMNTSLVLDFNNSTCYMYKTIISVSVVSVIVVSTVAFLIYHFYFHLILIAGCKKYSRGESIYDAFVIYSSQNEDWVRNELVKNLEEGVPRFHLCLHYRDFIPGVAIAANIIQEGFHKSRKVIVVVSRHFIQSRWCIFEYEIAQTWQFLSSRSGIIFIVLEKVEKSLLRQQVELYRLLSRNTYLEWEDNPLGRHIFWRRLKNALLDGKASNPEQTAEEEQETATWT
T1 sequence (Q9JHF9 whole entry): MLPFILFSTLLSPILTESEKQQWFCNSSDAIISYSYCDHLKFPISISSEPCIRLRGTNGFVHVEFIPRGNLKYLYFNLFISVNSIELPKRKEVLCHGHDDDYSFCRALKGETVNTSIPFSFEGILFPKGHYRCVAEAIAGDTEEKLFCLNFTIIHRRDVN
Put plainly: Inhibition of MD2-TLR4 protein-protein interaction in ICR mouse peritoneal macrophages assessed as reduction in LPS-induced IL-6 production preincubated for 2 hrs followed by LPS-stimulation and measured after 22 hrs by ELISA.

Data set [2] addresses T1, Toll-like receptor 4/Ly96. As to the kind of experiment: Inhibition of MD2-TLR4 protein-protein interaction in ICR mouse peritoneal macrophages assessed as reduction in LPS-induced TNFalpha production preincubated for 2 hrs followed by LPS-stimulation and measured after 22 hrs by ELISA. Background: An ELISA detects its analyte on a solid surface through an enzyme-linked reagent.

The subject of a further data set is Peritoneal macrophage. As to the kind of experiment: Cytotoxicity against ICR mouse peritoneal macrophages assessed as reduction in cell viability at 10 uM measured after 24 hrs by MTT assay. It is filed as cell-based. Put shortly:
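Peritoneal macrophages from ICR mice, 2.0×10^4 cells/well in DMEM with 10% FBS. Cells exposed to compound for 24 h, then MTT (5 mg/ml in 0.9% NaCl) added for 4 h at 37 °C in 5% CO2. Absorbance read at 490 nm; final DMSO 0.1%.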
(In general: Tetrazolium dyes change colour on reduction, which living cells bring about.)

Data set [3] concerns Mus musculus. Put plainly: Antiinflammatory activity in LPS-induced C57BL/6 mouse model of acute lung injury assessed as reduction in F4/80 positive macrophage at 10 mg/kg, iv pretreated for 15 mins followed by LPS stimulation and measured after 6 hrs by ABC/hematoxylin staining-based immunohistochemistry analysis. It is filed as functional, organism-based. Put shortly:
(§1)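 Male C57BL/6 mice (18−22 g; n=8 per group). Compound in 0.1% CMC-Na given by tail vein injection 15 min before intraperitoneal LPS (20 mg/kg); controls received saline. Mice were sacrificed 6 h after LPS, and serum and lung tissue were collected.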

Data set [4] has as its system Mus musculus. As to the kind of experiment: Antiinflammatory activity in LPS-induced C57BL/6 mouse model of acute lung injury assessed as reduction in lung injury score at 10 mg/kg, iv pretreated for 15 mins followed by LPS stimulation and measured after 6 hrs. The class given is functional, organism-based. Put shortly: as §1

For `O=C(Nc1ccc2[nH]nc(-c3ccc4c(ccn4CCO)c3)c2c1)c1c(Cl)cccc1Cl`, the IC50 in data set [1] was 0.73 µM; in data set [2], 6.31 µM. Also, the Activity result in the data set with Peritoneal macrophage is given as “Non-Toxic”.
Consider `Nc1ccc2[nH]nc(-c3ccc4c(ccn4CCO)c3)c2c1`, for which the Activity result in the data set with Peritoneal macrophage was “Non-Toxic”.
`CC(=O)Nc1ccc2[nH]nc(-c3ccc4c(ccn4CCO)c3)c2c1`: the Activity entry in the data set with Peritoneal macrophage is reported as “Non-Toxic”.
On to `O=C(Nc1ccc2[nH]nc(-c3ccc4c(ccn4CCO)c3)c2c1)c1ccc(F)cc1`, for which, in the data set on Peritoneal macrophage, the Activity result is “Non-Toxic”.
On to `O=[N+]([O-])c1ccc2[nH]nc(-c3ccc4c(ccn4CCO)c3)c2c1`, for which the IC50 in data set [1] worked out at 0.84 µM; in data set [2] it was 6.99 µM. Moreover, the Activity result in the data set on Peritoneal macrophage was “Non-Toxic”.
Turning to `O=C(Nc1ccc2[nH]nc(-c3ccc4c(ccn4CCO)c3)c2c1)c1cccc(Cl)c1`, the Activity entry in the data set on Peritoneal macrophage is reported as “Non-Toxic”.
As to `CCCn1c(-c2c[nH]c3ncccc23)nc2ccc(N3CCN(C)CC3)nc21`, the outcome in the data set on Mus musculus [3] and in the data set with Mus musculus [4] was Active.
Turning to `O=C(/C=C/c1ccccc1)Nc1ccc2[nH]nc(-c3ccc4c(ccn4CCO)c3)c2c1`, the Activity result in the data set on Peritoneal macrophage was “Non-Toxic”.
The same measure, in the same setting: in the case of `CCC(=O)Nc1ccc2[nH]nc(-c3ccc4c(ccn4CCO)c3)c2c1` it was “Non-Toxic”; in that of `COc1cc(OC)cc(C(=O)Nc2ccc3[nH]nc(-c4ccc5c(ccn5CCO)c4)c3c2)c1`, “Non-Toxic”; in that of `Cc1cccc(C(=O)Nc2ccc3[nH]nc(-c4ccc5c(ccn5CCO)c4)c3c2)n1`, “Non-Toxic”.
The same measure, in the same setting: in the case of `Cc1cccc(C(=O)Nc2ccc3[nH]nc(-c4ccc5c(ccn5CCO)c4)c3c2)c1` it was “Non-Toxic”; in that of `O=C(Nc1ccc2[nH]nc(-c3ccc4c(ccn4CCO)c3)c2c1)c1ccccn1`, “Non-Toxic”; in that of `O=C(Nc1ccc2c(c1)c(-c1ccc3[nH]ccc3c1)nn2Cc1ccccc1)c1c(Cl)cccc1Cl`, “Non-Toxic”.
On the same count and under the same terms, the entry for `O=C(Nc1ccc2[nH]nc(-c3ccc4c(ccn4CCO)c3)c2c1)c1ccc(Cl)cc1` is “Non-Toxic”.
Take `O=C(CCCl)Nc1ccc2[nH]nc(-c3ccc4c(ccn4CCO)c3)c2c1`: the IC50 came to 4.57 µM in data set [1] and 3.47 µM in data set [2]. Further, the Activity entry with Peritoneal macrophage was “Non-Toxic”.
